# From ChEMBL document CHEMBL4425094, “Novel Benzo[a]quinolizidine Analogs Induce Cancer Cell Death through Paraptosis and Apoptosis” (J Med Chem, 2016)
# pIC50: −log10 of the molar value.
# How the values were obtained:
# RWPE-1 = experiment: Cytotoxicity against human RWPE1 cells assessed as cell growth inhibition after 24 hrs by MTT assay; type: cell-based; details: RWPE-1, 24 h
# Outline: (§1)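 Cells seeded 24 h in RPMI 1640 + 10% FBS. RWPE-1 was kept in K-SFM with bovine pituitary extract and EGF. Cells then exposed to compounds for 24 h at 37 °C, 5% CO2, with DMSO vehicle and docetaxel as positive control. MTT added for 4 h, absorbance read at 570 nm. Triplicate runs, IC50 reported as mean of three experiments.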
# K562 = experiment: Cytotoxicity against human K562 cells assessed as cell growth inhibition after 24 hrs by MTT assay; type: functional, cell-based; details: K562, 24 h; outline: as §1
# MCF7 = experiment: Cytotoxicity against human MCF7 cells assessed as cell growth inhibition after 24 hrs by MTT assay; type: functional, cell-based; details: MCF7, 24 h; outline: as §1
# DU-145 = experiment: Cytotoxicity against human DU145 cells assessed as cell growth inhibition after 24 hrs by MTT assay; type: functional, cell-based; details: DU-145, 24 h; outline: as §1
# MDA-MB-231 = experiment: Cytotoxicity against human MDA-MB-231 cells assessed as cell growth inhibition after 24 hrs by MTT assay; type: functional, cell-based; details: MDA-MB-231, 24 h; outline: as §1
# PC-3 = experiment: Cytotoxicity against human PC3 cells assessed as cell growth inhibition after 24 hrs by MTT assay; type: functional, cell-based; details: PC-3, 24 h; outline: as §1
# HeLa = experiment: Cytotoxicity against human HeLa cells assessed as cell growth inhibition after 24 hrs by MTT assay; type: functional, cell-based; outline: as §1
Compound,pIC50 (RWPE-1),pIC50 (K562),pIC50 (MCF7),pIC50 (DU-145),pIC50 (MDA-MB-231),pIC50 (PC-3),pIC50 (HeLa)
CCCCCC[C@@H]1C[C@H](O)C[C@H]2c3cc(OCc4ccccc4)c(OCc4ccccc4)cc3CCN12,< 4.70,< 4.70,< 4.70,< 4.70,< 4.70,< 4.70,< 4.70
O[C@@H]1CCN2CCc3cc(OCc4ccccc4)c(OCc4ccccc4)cc3[C@@H]2C1 (relative stereo),< 4.70,< 4.70,< 4.70,< 4.70,< 4.70,< 4.70,< 4.70
COc1ccc([C@@H]2C[C@H](O)C[C@H]3c4cc(OCc5cc(F)cc(F)c5)c(OCc5cc(F)cc(F)c5)cc4CCN23)cc1OC,< 4.70,< 4.70,< 4.70,< 4.70,< 4.70,< 4.70,< 4.70
C[C@@H]1C[C@H](O)C[C@H]2c3cc4c(cc3CCN12)OCO4,< 4.70,< 4.70,< 4.70,< 4.70,< 4.70,< 4.70,< 4.70
CC[C@@H]1CC(=O)C/C=C(/C)[C@H]2c3cc(OCc4ccccc4)c(OCc4ccccc4)cc3CCN12 (relative stereo),< 4.70,< 4.70,< 4.70,< 4.70,< 4.70,< 4.70,< 4.70
O[C@@H]1C[C@@H](c2ccccc2)N2CCc3cc4c(cc3[C@@H]2C1)OCO4,< 4.70,< 4.70,< 4.70,< 4.70,< 4.70,< 4.70,< 4.70
CCCCCCOc1cc2c(cc1OCCCCCC)[C@@H]1CC(=O)C[C@@H](C)N1CC2 (relative stereo),< 4.70,< 4.70,< 4.70,< 4.70,< 4.70,< 4.70,< 4.70
CC[C@@H]1C[C@@H](O)C[C@H]2c3cc(OCc4ccccc4)c(OCc4ccccc4)cc3CCN12,5.66,5.85,5.55,5.77,5.54,5.67,5.61
COc1cc2c(cc1OC)[C@@H]1C[C@H](O)C[C@@H](c3ccccc3)N1CC2,< 4.70,< 4.70,< 4.70,< 4.70,< 4.70,< 4.70,< 4.70
C[C@@H]1C[C@@](C)(O)C[C@H]2c3cc(OCc4ccc(Br)cc4)c(OCc4ccc(Br)cc4)cc3CCN12,5.53,5.75,6.08,5.71,5.92,6.10,5.73
CCCCCCCCCCCCCCCCOc1cc2c(cc1OCCCCCCCCCCCCCCCC)[C@@H]1CC(=O)C[C@@H](C)N1CC2,< 4.70,< 4.70,< 4.70,< 4.70,< 4.70,< 4.70,< 4.70
O=C1C=CN2CCc3cc(OCc4ccccc4)c(OCc4ccccc4)cc3C2C1 (centres undefined),< 4.70,< 4.70,< 4.70,< 4.70,< 4.70,< 4.70,< 4.70
O[C@@H]1C[C@@H](c2ccccc2)N2CCc3cc(OCc4ccccc4)ccc3[C@@H]2C1,< 4.70,< 4.70,< 4.70,< 4.70,< 4.70,< 4.70,< 4.70
COc1ccc([C@@H]2C[C@H](O)C[C@H]3c4cc(OCc5cc(C)cc(C)c5)c(OCc5cc(C)cc(C)c5)cc4CCN23)cc1OC,< 4.70,< 4.70,< 4.70,< 4.70,< 4.70,< 4.70,< 4.70
C[C@]1(O)C[C@@H](c2ccccc2)N2CCc3cc(OCc4ccccc4)c(OCc4ccccc4)cc3[C@@H]2C1,< 4.70,< 4.70,< 4.70,< 4.70,< 4.70,< 4.70,< 4.70
O[C@H]1C[C@@H](c2ccc(-c3ccccc3)cc2)N2CCc3cc(OCc4ccccc4)c(OCc4ccccc4)cc3[C@@H]2C1,< 4.70,< 4.70,< 4.70,< 4.70,< 4.70,< 4.70,< 4.70
CCCCCCOc1cc2c(cc1OCCCCCC)[C@@H]1C[C@@H](O)C[C@@H](C)N1CC2,< 4.70,< 4.70,< 4.70,< 4.70,< 4.70,< 4.70,< 4.70
